Assay outcomes: PubChem BioAssay, several laboratories
G6PDH counter: inhibits Leuconostoc G6PDH, flagging false hits in G6PDH-based assays; Purified L. mesenteroides G6PDH, diaphorase/resazurin coupled fluorescence, 45 min; inhibition, % at 5 µM; 0.12% of 200,000 active; AID 1020
L major viab: inhibitors of Leishmania major promastigote growth. Leishmania major promastigotes, resazurin fluorescence viability. inhibition, % at 10 µM. 9% of 200,000 active. AID 1063;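 also: promastigotes grown with compound for 44 hours at 28 °C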
Diaph act CS: counter-screen for diaphorase-based assays: diaphorase activators and chemical reducers. Diaphorase/resazurin coupled assay, resorufin fluorescence, 16 min; stronger effect = higher value; 1 = vehicle wells, 0 = NADH-free wells. activation factor at 20 µM. 0.005% of 190,000 active. AID 1229;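 active = diaphorase activity raised at least twofold by the compound at 20 µM; inactive = activation factor below 2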
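Material: Clostridium kluyveri diaphorase, purified enzyme; Quantity: enzyme 0.07 U/mL final; Medium: HEPES pH 7.4 buffer with MgCl2 and Tween 20; Dosing: single compound dose of 20 µM, 1% DMSO final; Schedule: 16 min reaction at room temperature; Measured by: red resorufin fluorescence at 544/590 nm excitation/emission.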
PfGluPho inh: PfG6PD (Plasmodium falciparum) enzyme inhibition | PfGluPho enzyme, NADPH resazurin-diaphorase fluorescence | inhibition, % at 20 µM | AID 504690 | 0.78% of 350,000 active;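 active = inhibition reaching at least a set limit at 20 µM in the primary screen, cut at about 59% in these data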;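 also: 0% = DMSO wells with substrate and 100% = DMSO wells lacking glucose-6-phosphate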
Diaphorase inh: diaphorase inhibition or chemical oxidation counter-screen; AID 1217; inhibition, % at 20 µM; 0.69% of 190,000 active; diaphorase resazurin-to-resorufin fluorescence, NADH, 16 min; bacterial (C. kluyveri) enzyme, not human;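 active = primary screen inhibition at 20 µM above a set limit, cut at about 50% in these data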;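 also: plate controls were DMSO with full reaction for no effect and wells lacking NADH for full effect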
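Test system: bacterial diaphorase enzyme (C. kluyveri); Quantity: 0.14 U/mL diaphorase, enzyme working solution; Times: reaction incubation of 16 min at room temperature; Measured by: fluorescence of resorufin formed from resazurin, Ex 544/Em 590 nm; Benchmarks: positive control minus NADH, DMSO neutral control.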
Redox H2O2 prof: compounds producing H2O2 with reducing agent – biochemical, NIH compound library profiling, artefact control for MLSCN library redox annotation, primary screen | AID 878 | activation, % at 10 µM | DTT-dependent redox cycling H2O2, phenol red/HRP absorbance; 100% = 100 µM peroxide control, 0% = buffer | 0.03% of 200,000 active;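 active = activation of at least 50% relative to the plate's high and low controls in the primary single-dose screen; inactive = activation below 50%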;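 also: compound incubated with DTT at 0.8 mM final as the reducing agent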
An asterisk follows results filed as active; . = no result shown. Shown is part of a subset that was picked to be rich in hits. Rule as the data show it, unless noted: active = inhibition above about 50%; inactive = the rest.

SMILES	G6PDH counter	L major viab	Diaph act CS	PfGluPho inh	Diaphorase inh	Redox H2O2 prof
COC(=O)c1ccccc1OCCCCN1CC(C)OC(C)C1 (stereo not drawn)	3.2	88.4*	0.9	11.6	6.8	-0.7
O=P1(c2ccccc2)C=Cn2c1cc1c2CCCC1 (stereo not drawn)	.	-3.6	.	-3.1	.	1.5
Cc1nn(Cc2c(Cl)cccc2Cl)c(C)c1NC(=O)CCCn1nc(C)c([N+](=O)[O-])c1C	8.0	66.3*	1.1	11.8	-9.2	0.4
CCOc1cc(CNC(C)(C)C)ccc1OCC(=O)Nc1cccc(C(F)(F)F)c1	2.9	84.4*	1	-17.9	1.1	-0.9
COc1ccc(CCNC(=O)c2ccc(Cl)c(S(=O)(=O)N3CCCCCC3)c2)cc1	.	.	.	-4.3	.	.
O=c1c(CN2CCN(Cc3ccccc3)CC2)coc2ccc(Cl)cc12	-24.2	76.0*	0.9	4.1	11.0	-3.1
O=[N+]([O-])c1ccc2nc(-c3ccccc3[N+](=O)[O-])[nH]c2c1	-2.4	30.5	0.8	13.6	20.6	0.0
COc1ccc(S(=O)(=O)Cc2ccc(C(=O)NC3CCCCC3)o2)cc1	.	.	.	-15.9	.	.
O=S(=O)(c1ccc(Cl)cc1)n1c(Cc2ccccc2)nc2ccccc21	-17.3	41.9	0.8	3.8	17.7	0.0
O=C1/C(=C/c2ccccc2[N+](=O)[O-])COc2ccccc21	3.5	99.6*	0.9	-6.6	12.3	-0.4
O=C(CN1C(=O)NC2(CCCCC2)C1=O)NCc1cccs1	9.5	-1.7	0.9	-9.3	6.7	-0.4
CCNc1ccc(S(=O)(=O)C(F)(F)F)cc1NC(=O)C12CCC(CC1)C2	-6.7	-6.2	0.8	-4.1	16.0	1.4
C=CCOc1ccccc1CNCc1cccnc1	-2.4	87.5*	0.9	12.8	8.0	-0.3
Cc1c(Cl)cccc1NC(=S)N1CCCN(Cc2ccccc2F)C1	3.7	82.4*	1	-3.1	3.7	-0.4
Cc1cc(N2CCN(C)CC2)nc2ccc(NC(=O)CCC3CCCC3)cc12	.	.	.	4.3	.	.
c1cc(SSc2ccncc2)ccn1	.	.	.	64.6*	.	.
N=c1n(CCO)c2ccccc2n1CCOc1ccc(Cl)cc1Cl	4.2	97.6*	0.9	11.5	13.1	-1.9
O=C(Nc1ccc(Nc2ccccc2)cc1)c1ccc(Cl)cc1	.	.	.	21.3	.	.
CCCNCc1cc(OC)c(OCC(=O)NCCc2ccccc2)cc1Br	6.5	55.3*	0.9	-0.2	12.5	-0.2
COc1ccc(C2CC(C(F)(F)F)n3nc(C(=O)Nc4c(C)n(C)n(-c5ccccc5)c4=O)c(Cl)c3N2)cc1 (stereo not drawn)	2.2	69.0*	0.8	.	18.9	0.8
N#Cc1ccc(CN2CCN(c3ccc(S(=O)(=O)N4CCCC4)cn3)CC2)cc1	.	.	.	-0.1	.	.
O=C(/C=C/c1cc[n+](CC(=O)c2ccc3cccc4c3c2CC4)cc1)c1ccc2cccc3c2c1CC3	.	.	.	72.8*	.	.
COC(=O)[C@H](C)N(Cc1ccc(Cl)c(Cl)c1)S(=O)(=O)CCN1CCN(c2ccccc2)CC1	.	.	.	13.4	.	.
COC(=O)C(c1ccccc1)N(Cc1cccc(CN(C(C(=O)OC)c2ccccc2)S(C)(=O)=O)c1)S(C)(=O)=O (stereo not drawn)	.	.	.	6.0	.	.
CN(c1ccccc1)S(=O)(=O)c1ccc(NC(=S)NC(=O)c2ccccc2)cc1	-1.4	100.0*	0.9	-6.3	7.0	0.0
SMILES	G6PDH counter	L major viab	Diaph act CS	PfGluPho inh	Diaphorase inh	Redox H2O2 prof
O=C(O)CSCC(=O)N1CCN(Cc2ccc3c(c2)OCO3)CC1	.	.	.	-4.4	.	.
CNC(=S)N(Cc1ccc(OC)cc1)Cc1cc2ccc(C)cc2[nH]c1=O	9.0	5.6	0.8	8.4	25.0	-0.3
CN(Cc1ccc(Br)s1)C(=O)CNC(=O)c1ccc2c(c1)OCO2	.	.	.	4.8	.	.
Cc1cc(Cn2nc(-c3ccccc3)cc2C(=O)NCc2cccs2)on1	.	.	.	8.5	.	.
c1ccc(Cn2ncc3ccccc32)cc1	14.9	-7.6	1	-12.7	4.7	-2.4
O=C(Nc1nnc(-c2ccc(Br)cc2)o1)c1cccc(N2C(=O)CCC2=O)c1	.	.	.	-26.1	.	.
CC(Sc1nnc(NC2CCCCC2)s1)C(=O)Nc1ccc2c(c1)C(=O)c1ccccc1C2=O (stereo not drawn)	7.0	66.5*	0.4	21.8	56.2*	0.9
C[C@@H]1ON(C)[C@H]2C[C@H]3c4[nH]c5ccccc5c4CCN3C(=O)[C@@H]12	.	.	.	-10.3	.	.
Cc1ccc2cc(C3C(C#N)=C(N)Oc4c3ccc3cccnc43)c(=O)[nH]c2c1 (stereo not drawn)	16.1	90.5*	0.6	2.5	39.4	1.7
CC(C)Cc1nc2oc3c(N4CCN(CCO)CC4)ncnc3c2c2c1CCCC2	-33.2	51.7*	0.8	20.6	18.4	-2.7
Cc1nc2ccc(NC(=O)c3cccc(S(=O)(=O)N4CC(C)OC(C)C4)c3)cc2s1 (stereo not drawn)	3.3	98.3*	0.8	13.3	18.9	0.1
COc1ccccc1N1CCN(C(=O)C2CCC(Cn3c(=S)[nH]c4ccccc4c3=O)CC2)CC1 (stereo not drawn)	5.3	64.1*	0.8	11.0	18.4	2.0
CS(=O)(=O)Nc1ccc(C(=O)NCCSC2CCCCC2)cc1	-3.9	-3.0	0.9	-1.6	13.8	0.3
COC(=O)c1[nH]c2ccccc2c1NC(=O)CN1CC(C)OC(C)C1 (stereo not drawn)	-1.5	-2.2	0.9	-14.4	5.8	2.4
CCOC(=O)C(C)N1C(=O)S/C(=C/c2ccc3c(c2)n(C)c(=O)n3C)C1=O (stereo not drawn)	11.0	67.4*	0.9	8.6	11.2	-0.4
O=C(CCSc1ccccc1)NC(=O)COC(=O)c1ccc(OC(F)F)cc1	2.6	-6.9	0.8	14.3	25.0	-0.2
O=C(COC(=O)c1ccc(Cl)nc1)Nc1ccc2c(c1)OCCO2	.	.	.	2.8	.	.
Cc1cccc(-n2c(=O)[nH]c3c(C(N)=O)nc(CC(C)C)nc32)c1	-0.5	50.5*	0.9	2.3	8.0	0.3
CC1CCCN(C(=O)CN(C)S(=O)(=O)c2ccc3c(c2)c(=O)n(C)c(=O)n3C)C1 (stereo not drawn)	.	.	.	5.0	.	.
Clc1ccc(-c2nc(NCCN3CCOCC3)c3ccccc3n2)cc1	1.4	61.9*	1	24.7	4.5	1.7
C/C(CC(=O)Nc1ccc(Cl)c(C(F)(F)F)c1)=N\NC(N)=S	5.6	97.2*	0.8	15.9	24.0	-0.2
CCOC(=O)c1c(N)n(C2CC(C)(C)NC(C)(C)C2)c2nc3ccccc3nc12	10.5	83.3*	0.8	17.1	17.3	1.6
CC(C)(C)NCCCCOc1ccccc1F	10.5	99.6*	1	-8.8	4.2	-0.1
O=S(=O)(/C=C/c1ccccc1)N1CCN(c2nc(-c3cccnc3)nc3ccccc23)CC1	-13.2	52.5*	0.8	7.0	19.2	-0.1
O=c1cnnc(N/N=C/C2CC=CCC2)[nH]1 (stereo not drawn)	4.9	-6.6	1	13.5	-3.5	1.4
CC(C)(c1ccccc1)c1ccc(OCCCNCCO)cc1	5.0	100.4*	0.8	18.4	16.1	0.1
COc1ccc(-c2cc(C(F)(F)F)nc(N3CCN(C)CC3)n2)cc1OC	9.3	84.8*	1	4.5	-2.6	1.3
